Results as given in ChEMBL document CHEMBL1152649, “Synthesis, cytotoxicity and human telomerase inhibition activities of a series of 1,2-heteroannelated anthraquinones and anthra[1,2-d]imidazole-6,11-dione homologues” (2009).

Key:
NCI-H460 = test: Antiproliferative activity against human NCI-H460 cells assessed as cell growth at 10 uM; assay type: functional; conditions: read-out: Activity
How it was run: (§1)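 NCI 60 cell line panel, single-dose screen (10^-5 M) run by the developmental therapeutics program protocol. Results are given as growth percent of treated cells relative to untreated control cells for each line.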

[1] = Cytotoxicity against human H1299 cells at 100 uM after 48 hrs by MTT assay; assay type: functional; conditions: NCI-H1299, 48 h
How it was run: (§2)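 H1299 non-small cell lung cancer cells were grown in RPMI 1640 with 10% FBS, penicillin and streptomycin at 37 °C under 5% CO2. About 2 × 10³ cells per well were seeded and left 24 h. Compounds were dissolved fresh in DMSO, diluted into complete medium and applied for 48 h. MTT was then added for 4 h at 37 °C, followed by lysis buffer (20% SDS, 50% DMF) for 16 h, and absorbance was read at 550 nm.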

SW-620 = test: Antiproliferative activity against human SW620 cells assessed as cell growth at 10 uM; assay type: functional; conditions: read-out: Activity
How it was run: (§3)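 NCI 60 cell line panel, single dose (10^-5 M), run per the Developmental Therapeutics Program protocol (one dose mean graph). Each result is the growth percentage of treated cells relative to untreated control cells.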

SK-OV-3 = test: Antiproliferative activity against human SKOV3 cells assessed as cell growth at 10 uM; assay type: functional; conditions: read-out: Activity; how it was run: as §1
NCI/ADR-RES = test: Antiproliferative activity against human NCI/ADR-RES cells assessed as cell growth at 10 uM; assay type: functional; conditions: read-out: Activity; how it was run: as §1
786-0 = test: Antiproliferative activity against human 786-0 cells assessed as cell growth at 10 uM; assay type: functional; conditions: read-out: Activity; how it was run: as §1
HCC 2998 = test: Antiproliferative activity against human HCC2998 cells assessed as cell growth at 10 uM; assay type: functional; conditions: read-out: Activity; how it was run: as §1
CAKI-1 = test: Antiproliferative activity against human Caki1 cells assessed as cell growth at 10 uM; assay type: functional; conditions: read-out: Activity; how it was run: as §1
HOP-92 = test: Antiproliferative activity against human HOP92 cells assessed as cell growth at 10 uM; assay type: functional; conditions: read-out: Activity; how it was run: as §1
SF-268 = test: Antiproliferative activity against human SF268 cells assessed as cell growth at 10 uM; assay type: functional; conditions: read-out: Activity; how it was run: as §1
SK-MEL-5 = test: Antiproliferative activity against human SK-MEL-5 cells assessed as cell growth at 10 uM; assay type: functional; conditions: read-out: Activity; how it was run: as §1
MDA-MB-231 = test: Antiproliferative activity against human MDA-MB-231 cells assessed as cell growth at 10 uM; assay type: functional; conditions: read-out: Activity; how it was run: as §1
SK-MEL-28 = test: Antiproliferative activity against human SK-MEL-28 cells assessed as cell growth at 10 uM; assay type: functional; conditions: read-out: Activity; how it was run: as §1
NCI-H522 = test: Antiproliferative activity against human NCI-H522 cells assessed as cell growth at 10 uM; assay type: functional; conditions: read-out: Activity; how it was run: as §1
[2] = Antiproliferative activity against human Hs 578T cells assessed as cell growth at 10 uM; assay type: functional; conditions: read-out: Activity; how it was run: as §1
OVCAR-4 = test: Antiproliferative activity against human OVCAR4 cells assessed as cell growth at 10 uM; assay type: functional; conditions: read-out: Activity; how it was run: as §1
Malme-3M = test: Antiproliferative activity against human MALME-3M cells assessed as cell growth at 10 uM; assay type: functional; conditions: read-out: Activity; how it was run: as §1
TK-10 = test: Antiproliferative activity against human TK10 cells assessed as cell growth at 10 uM; assay type: functional; conditions: read-out: Activity; how it was run: as §3
HCT-15 = test: Antiproliferative activity against human HCT15 cells assessed as cell growth at 10 uM; assay type: functional; conditions: read-out: Activity; how it was run: as §1
HT-29 = test: Antiproliferative activity against human HT-29 cells assessed as cell growth at 10 uM; assay type: functional; conditions: read-out: Activity; how it was run: as §1
CCRF-CEM = test: Antiproliferative activity against human CCRF-CEM cells assessed as cell growth at 10 uM; assay type: functional; conditions: read-out: Activity; how it was run: as §1
SF-295 = test: Antiproliferative activity against human SF295 cells assessed as cell growth at 10 uM; assay type: functional; conditions: read-out: Activity; how it was run: as §1
T47D = test: Antiproliferative activity against human T47D cells assessed as cell growth at 10 uM; assay type: functional; conditions: read-out: Activity; how it was run: as §3
NCI-H322M = test: Antiproliferative activity against human NCI-H322M cells assessed as cell growth at 10 uM; assay type: functional; conditions: read-out: Activity; how it was run: as §1
SNB-75 = test: Antiproliferative activity against human SNB75 cells assessed as cell growth at 10 uM; assay type: functional; conditions: read-out: Activity; how it was run: as §3
SR = test: Antiproliferative activity against human SR cells assessed as cell growth at 10 uM; assay type: functional; conditions: read-out: Activity; how it was run: as §3
[3] = molecular target: Telomerase reverse transcriptase (Homo sapiens) (UniProt O14746); test: Inhibition of TERT in human H1299 cells assessed as residual transcriptional activity at 10 uM after 24 hrs by SEAP reporter gene assay; values are per cent of control
MDA-MB-435 = test: Antiproliferative activity against human MDA-MB-435 cells assessed as cell growth at 10 uM; assay type: functional; conditions: read-out: Activity; how it was run: as §1
UACC-62 = test: Antiproliferative activity against human UACC62 cells assessed as cell growth at 10 uM; assay type: functional; conditions: read-out: Activity; how it was run: as §3
[4] = molecular target: Telomerase reverse transcriptase (Homo sapiens) (UniProt O14746); test: Inhibition of TERT in human H1299 cells assessed as residual transcriptional activity at 100 uM after 24 hrs by SEAP reporter gene assay; values are per cent of control
ACHN = test: Antiproliferative activity against human ACHN cells assessed as cell growth at 10 uM; assay type: functional; conditions: read-out: Activity; how it was run: as §1
[5] = Cytotoxicity against human H1299 cells at 10 uM after 48 hrs by MTT assay; assay type: functional; conditions: NCI-H1299, 48 h; how it was run: as §2
OVCAR-8 = test: Antiproliferative activity against human OVCAR8 cells assessed as cell growth at 10 uM; assay type: functional; conditions: read-out: Activity; how it was run: as §1
A498 = test: Antiproliferative activity against human A498 cells assessed as cell growth at 10 uM; assay type: functional; conditions: read-out: Activity; how it was run: as §1
OVCAR-3 = test: Antiproliferative activity against human OVCAR-3 cells assessed as cell growth at 10 uM; assay type: functional; conditions: read-out: Activity; how it was run: as §1
A549 = test: Antiproliferative activity against human A549 cells assessed as cell growth at 10 uM; assay type: functional; conditions: read-out: Activity; how it was run: as §1
MCF7 = test: Antiproliferative activity against human MCF7 cells assessed as cell growth at 10 uM; assay type: functional; conditions: read-out: Activity; how it was run: as §1
PC-3 = test: Antiproliferative activity against human PC3 cells assessed as cell growth at 10 uM; assay type: functional; conditions: read-out: Activity; how it was run: as §1
U-251 = test: Antiproliferative activity against human U251 cells assessed as cell growth at 10 uM; assay type: functional; conditions: read-out: Activity; how it was run: as §3
MOLT-4 = test: Antiproliferative activity against human MOLT4 cells assessed as cell growth at 10 uM; assay type: functional; conditions: read-out: Activity; how it was run: as §1
LOX IMVI = test: Antiproliferative activity against human LOXIMVI cells assessed as cell growth at 10 uM; assay type: functional; conditions: read-out: Activity; how it was run: as §1
NCI-H23 = test: Antiproliferative activity against human NCI-H23 cells assessed as cell growth at 10 uM; assay type: functional; conditions: read-out: Activity; how it was run: as §1
M14 = test: Antiproliferative activity against human M14 cells assessed as cell growth at 10 uM; assay type: functional; conditions: read-out: Activity; how it was run: as §1
UO-31 = test: Antiproliferative activity against human UO31 cells assessed as cell growth at 10 uM; assay type: functional; conditions: read-out: Activity; how it was run: as §3
EKVX = test: Antiproliferative activity against human EKVX cells assessed as cell growth at 10 uM; assay type: functional; conditions: read-out: Activity; how it was run: as §1
HL-60(TB) = test: Antiproliferative activity against human HL-60(TB) cells assessed as cell growth at 10 uM; assay type: functional; conditions: read-out: Activity
How it was run: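 NCI Developmental Therapeutics Program 60-cell-line one-dose screen at 10^-5 M. Readout is growth percentage of treated cells relative to untreated control cells.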

HCT-116 = test: Antiproliferative activity against human HCT116 cells assessed as cell growth at 10 uM; assay type: functional; conditions: read-out: Activity; how it was run: as §1

Chain of Telomerase reverse transcriptase (Homo sapiens) (O14746 whole entry): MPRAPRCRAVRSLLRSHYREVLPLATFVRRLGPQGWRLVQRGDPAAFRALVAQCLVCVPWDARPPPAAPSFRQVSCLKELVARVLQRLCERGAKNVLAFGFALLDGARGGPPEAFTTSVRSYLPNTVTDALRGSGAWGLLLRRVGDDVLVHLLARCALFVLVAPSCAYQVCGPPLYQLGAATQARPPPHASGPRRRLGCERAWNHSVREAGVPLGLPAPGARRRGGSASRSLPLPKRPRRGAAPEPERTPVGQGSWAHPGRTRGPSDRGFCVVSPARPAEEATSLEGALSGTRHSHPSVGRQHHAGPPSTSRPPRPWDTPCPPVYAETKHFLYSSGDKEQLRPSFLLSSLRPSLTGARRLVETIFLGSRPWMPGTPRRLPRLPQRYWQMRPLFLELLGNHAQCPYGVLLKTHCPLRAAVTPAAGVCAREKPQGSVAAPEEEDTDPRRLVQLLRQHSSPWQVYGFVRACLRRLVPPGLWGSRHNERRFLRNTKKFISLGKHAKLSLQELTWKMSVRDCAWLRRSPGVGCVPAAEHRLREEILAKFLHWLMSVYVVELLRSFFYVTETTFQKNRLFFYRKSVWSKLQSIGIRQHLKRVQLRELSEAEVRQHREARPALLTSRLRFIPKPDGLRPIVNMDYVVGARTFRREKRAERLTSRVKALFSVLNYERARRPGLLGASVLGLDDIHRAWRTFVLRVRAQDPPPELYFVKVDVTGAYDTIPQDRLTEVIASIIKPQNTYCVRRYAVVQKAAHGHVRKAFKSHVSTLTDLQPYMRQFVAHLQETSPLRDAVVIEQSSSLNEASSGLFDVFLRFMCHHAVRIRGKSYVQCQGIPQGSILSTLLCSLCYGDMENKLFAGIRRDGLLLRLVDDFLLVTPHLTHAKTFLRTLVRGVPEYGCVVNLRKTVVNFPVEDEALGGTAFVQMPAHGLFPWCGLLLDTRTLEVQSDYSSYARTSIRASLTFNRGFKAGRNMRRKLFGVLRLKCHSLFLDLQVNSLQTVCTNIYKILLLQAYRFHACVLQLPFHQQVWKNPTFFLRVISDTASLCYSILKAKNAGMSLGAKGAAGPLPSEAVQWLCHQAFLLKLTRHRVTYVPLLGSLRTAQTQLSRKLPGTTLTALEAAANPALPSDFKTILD

O=C1c2ccccc2C(=O)c2c1ccc1nc(-c3ccccc3)[nH]c21
growth at 10 µM (NCI-H460): 86.2% | viability at 100 µM [1]: 34% | growth at 10 µM (SW-620): 82.8% | growth at 10 µM (SK-OV-3): 115% | growth at 10 µM (NCI/ADR-RES): 90.2% | growth at 10 µM (786-0): 111% | growth at 10 µM (HCC 2998): 105% | growth at 10 µM (CAKI-1): 51.9% | growth at 10 µM (HOP-92): 50.7% | growth at 10 µM (SF-268): 91.9% | growth at 10 µM (SK-MEL-5): 65.2% | growth at 10 µM (MDA-MB-231): 81.4% | growth at 10 µM (SK-MEL-28): 60.4% | growth at 10 µM (NCI-H522): 80.4% | growth at 10 µM [2]: 30.4% | growth at 10 µM (OVCAR-4): 73.4% | growth at 10 µM (Malme-3M): 74.5% | growth at 10 µM (TK-10): 82% | growth at 10 µM (HCT-15): 86.3% | growth at 10 µM (HT-29): 83.2% | growth at 10 µM (CCRF-CEM): 86.3% | growth at 10 µM (SF-295): 73.6% | growth at 10 µM (T47D): 65.1% | growth at 10 µM (NCI-H322M): 77.4% | growth at 10 µM (SNB-75): 75.1% | growth at 10 µM (SR): 95.5% | residual activity [3]: 78% | growth at 10 µM (MDA-MB-435): 101% | growth at 10 µM (UACC-62): 70.4% | residual activity [4]: 10% | growth at 10 µM (ACHN): 71.9% | viability at 10 µM [5]: 72% | growth at 10 µM (OVCAR-8): 91% | growth at 10 µM (A498): 77% | growth at 10 µM (OVCAR-3): 69.2% | growth at 10 µM (A549): 79% | growth at 10 µM (MCF7): 51.8% | growth at 10 µM (PC-3): 52.5% | growth at 10 µM (U-251): 97.1% | growth at 10 µM (MOLT-4): 88.3% | growth at 10 µM (LOX IMVI): 79.7% | growth at 10 µM (NCI-H23): 91.7% | growth at 10 µM (M14): 101% | growth at 10 µM (UO-31): 57.6% | growth at 10 µM (EKVX): 77.1% | growth at 10 µM (HL-60(TB)): 99% | growth at 10 µM (HCT-116): 82.4%
